A short description of the data set: Metabolic stability in human liver microsomes assessed as compound remaining preincubated for 5 mins in presence of NADPH regeneration system followed by HLM addition measured after 240 mins by LC-MS analysis. It is filed as ADME, Microsome. As to conditions: read-out: Stabilty. In a few lines: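 Compounds were incubated with human liver microsomes and sampled at 0, 10, 20, 30, 60, 120, 180 and 240 min. Degradation and metabolite formation were followed by LC-MS, ESI(+). Run in triplicate; mean with standard deviation reported.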
A general note: Microsomes from liver hold many membrane-bound enzymes, among them those of drug oxidation.

Consider `NC(=O)[C@H](CCC1CCCCC1)NC(=O)c1ccc(CNC(=O)c2cnn(-c3ccccc3)c2N)cc1`, for which the remaining at 4 h amounted to 66.9%.

For the compound `Nc1c(C(=O)NCc2ccc(C(=O)N[C@@H](CCC3CCCCC3)C(=O)NCc3ccncc3)cc2)cnn1-c1ccccc1`, the remaining at 4 h turned out to be 99.5%.

In the case of `Nc1c(C(=O)NCc2ccc(C(=O)N[C@@H](CCC3CCCCC3)C(=O)Nc3ccc(F)cc3)cc2)cnn1-c1ccccc1`, the remaining at 4 h was found to be 83.5%.

`CCNC(=O)[C@H](CCC1CCCCC1)NC(=O)c1ccc(CNC(=O)c2cnn(-c3ccccc3)c2N)cc1`: the remaining at 4 h amounted to 64%.
